# From ChEMBL document CHEMBL4190276, “Design, synthesis and evaluation of coumarin-pargyline hybrids as novel dual inhibitors of monoamine oxidases and amyloid-β aggregation for the treatment of Alzheimer's disease” (Eur J Med Chem, 2017)
# Key:
# [1] = molecular target: T1, Amine oxidase [flavin-containing] A (Homo sapiens, UniProt P21397); assay: Inhibition of recombinant human MAO-A using p-tyramine as substrate preincubated for 15 mins followed by substrate addition measured after 20 mins by amplex red reagent based fluorescence assay
# T1 sequence (P21397 whole entry): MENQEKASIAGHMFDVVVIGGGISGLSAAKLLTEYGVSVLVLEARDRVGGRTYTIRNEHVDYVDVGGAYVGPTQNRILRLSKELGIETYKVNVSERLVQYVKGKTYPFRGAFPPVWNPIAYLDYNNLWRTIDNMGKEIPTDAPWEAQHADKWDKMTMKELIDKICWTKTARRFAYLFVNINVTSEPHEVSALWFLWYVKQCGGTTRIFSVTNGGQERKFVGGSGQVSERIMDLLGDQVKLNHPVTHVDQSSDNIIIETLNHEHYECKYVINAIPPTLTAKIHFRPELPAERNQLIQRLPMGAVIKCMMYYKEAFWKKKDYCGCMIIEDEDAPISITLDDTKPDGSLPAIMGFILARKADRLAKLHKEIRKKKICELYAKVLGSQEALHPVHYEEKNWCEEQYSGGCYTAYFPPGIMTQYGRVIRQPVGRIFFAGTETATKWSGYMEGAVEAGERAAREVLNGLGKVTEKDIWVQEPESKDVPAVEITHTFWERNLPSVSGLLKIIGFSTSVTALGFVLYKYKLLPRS
# [2] = molecular target: T2, Amine oxidase [flavin-containing] B (Homo sapiens, UniProt P27338); assay: Inhibition of recombinant human MAO-B using p-tyramine as substrate preincubated for 15 mins followed by substrate addition measured after 20 mins by amplex red reagent based fluorescence assay
# T2 sequence (P27338 whole entry): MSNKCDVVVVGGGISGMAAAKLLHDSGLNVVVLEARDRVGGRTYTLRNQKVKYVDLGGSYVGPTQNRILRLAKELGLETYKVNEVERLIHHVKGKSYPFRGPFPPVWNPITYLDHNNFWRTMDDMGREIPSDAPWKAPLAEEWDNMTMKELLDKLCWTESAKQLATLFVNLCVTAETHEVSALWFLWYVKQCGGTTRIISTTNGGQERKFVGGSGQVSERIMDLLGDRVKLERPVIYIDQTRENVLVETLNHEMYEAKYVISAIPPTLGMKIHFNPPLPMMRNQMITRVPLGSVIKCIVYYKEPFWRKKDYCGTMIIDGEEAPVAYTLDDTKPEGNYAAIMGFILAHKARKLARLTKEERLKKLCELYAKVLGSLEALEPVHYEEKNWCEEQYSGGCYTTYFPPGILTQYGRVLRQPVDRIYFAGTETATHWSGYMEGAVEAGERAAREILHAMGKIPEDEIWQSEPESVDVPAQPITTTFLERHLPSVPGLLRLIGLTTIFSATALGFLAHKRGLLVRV
# Homo sapiens = species on record: Homo sapiens; assay: Selectivity index, ratio of IC50 for recombinant human MAO-A to IC50 for recombinant human MAO-B
# In short: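 Commercial human MAO-A (1.1 μg protein) and MAO-B (7.5 μg protein) adjusted to equal velocity (165 pmol p-tyramine/min). Compounds from 10 mM DMSO stock diluted in 0.05 M potassium phosphate, pH 7.4. Preincubated with enzyme 15 min at 37 °C in the dark; 200 μM Amplex Red, 2 U/mL HRP, 2 mM p-tyramine added for 20 min at 37 °C.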
# [3] = molecular target: Amyloid-beta precursor protein (Homo sapiens) (UniProt P05067); assay: Inhibition of self-induced Amyloid beta (1 to 42) (unknown origin) aggregation at 25 uM after 48 hrs by thioflavin T-based fluorometric assay relative to control
# In short: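 Aβ1-42 stock (2000 μM in 1% ammonium hydroxide) diluted in 50 mM phosphate pH 7.4. Peptide (final 25 μM) incubated with or without compound (25 μM) at 37 °C for 48 h. Then diluted in 50 mM glycine-NaOH pH 8.0 containing 5 μM thioflavin T, read after 5 min (ex 446/em 490 nm). Inhibition = (1 − IFi/IFc) × 100 after blank subtraction. Mean ± SD of three independent experiments.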
# Mus musculus [4] = assay: Acute toxicity in Kunming mouse assessed as mortality at 2.4 mmol/kg, po administered as single dose via gavage measured continuously for first 4 hrs, intermittently for next 24 hrs and occasionally thereafter for 14 days; assay type: organism-based; conditions: in vivo
# In short: (§1)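 Male KM mice (22 days old, 18–20 g), 15 in total, randomly split into 3 groups of 5. Kept on a 12 h light/dark cycle at 20-22 °C and 60-70% humidity, fasted overnight with free water. Single oral dose of 2.4 mmol/kg suspended in 0.5% CMC-Na. Mortality, behaviour, water and food intake, and body weight followed over 14 days.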
# Mus musculus [5] = assay: Acute toxicity in Kunming mouse assessed as abnormal change in water consumption at 2.4 mmol/kg, po administered as single dose via gavage measured continuously for first 4 hrs, intermittently for next 24 hrs and occasionally thereafter for 14 days; assay type: organism-based; conditions: in vivo; in short: as §1
# Mus musculus [6] = assay: Acute toxicity in Kunming mouse assessed as abnormal change in food consumption at 2.4 mmol/kg, po administered as single dose via gavage measured continuously for first 4 hrs, intermittently for next 24 hrs and occasionally thereafter for 14 days; assay type: organism-based; conditions: in vivo; in short: as §1
# Mus musculus [7] = assay: Acute toxicity in Kunming mouse assessed as abnormal change in body weight at 2.4 mmol/kg, po administered as single dose via gavage measured continuously for first 4 hrs, intermittently for next 24 hrs and occasionally thereafter for 14 days; assay type: organism-based; conditions: in vivo; in short: as §1
# Mus musculus [8] = assay: Cardiotoxicity in Kunming mouse at 2.4 mmol/kg, po administered as single dose via gavage measured continuously for first 4 hrs, intermittently for next 24 hrs and occasionally thereafter for 14 days by […]; assay type: toxicity, organism-based; conditions: in vivo
# In short: (§2)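 Male KM mice (18–20 g) received a single oral 2.4 mmol/kg dose in 0.5% CMC-Na suspension after an overnight fast. All animals were sacrificed on day 14 after dosing, and heart, liver and kidneys were examined macroscopically for damage.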
# Mus musculus [9] = assay: Hepatotoxicity in Kunming mouse at 2.4 mmol/kg, po administered as single dose via gavage measured continuously for first 4 hrs, intermittently for next 24 hrs and occasionally thereafter for 14 days by […]; assay type: toxicity, organism-based; conditions: in vivo; in short: as §2
# Mus musculus [10] = assay: Nephrotoxicity in Kunming mouse at 2.4 mmol/kg, po administered as single dose via gavage measured continuously for first 4 hrs, intermittently for next 24 hrs and occasionally thereafter for 14 days […]; assay type: toxicity, organism-based; conditions: in vivo; in short: as §2
# Mus musculus [11] = assay: Acute toxicity in Kunming mouse assessed as effect on serum AST level at 2.4 mmol/kg, po administered as single dose via gavage measured continuously for first 4 hrs, intermittently for next 24 hrs and occasionally thereafter for 14 days; assay type: organism-based; conditions: in vivo
# In short: (§3)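 Male KM mice (18–20 g), fasted overnight, given one oral 2.4 mmol/kg dose suspended in 0.5% CMC-Na. On day 14, orbital blood was collected before decapitation and serum AST and ALT activities measured against a control group. Mean ± SD of three independent experiments.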
# Mus musculus [12] = assay: Acute toxicity in Kunming mouse assessed as effect on serum ALT level at 2.4 mmol/kg, po administered as single dose via gavage measured continuously for first 4 hrs, intermittently for next 24 hrs and occasionally thereafter for 14 days; assay type: organism-based; conditions: in vivo; in short: as §3
# [13] = Permeability of the compound in PBS/EtOH at […] after 16 hrs by PAMPA; assay type: ADME; conditions: read-out: Peff
# Sequence of Amyloid-beta precursor protein (Homo sapiens) (P05067 whole entry): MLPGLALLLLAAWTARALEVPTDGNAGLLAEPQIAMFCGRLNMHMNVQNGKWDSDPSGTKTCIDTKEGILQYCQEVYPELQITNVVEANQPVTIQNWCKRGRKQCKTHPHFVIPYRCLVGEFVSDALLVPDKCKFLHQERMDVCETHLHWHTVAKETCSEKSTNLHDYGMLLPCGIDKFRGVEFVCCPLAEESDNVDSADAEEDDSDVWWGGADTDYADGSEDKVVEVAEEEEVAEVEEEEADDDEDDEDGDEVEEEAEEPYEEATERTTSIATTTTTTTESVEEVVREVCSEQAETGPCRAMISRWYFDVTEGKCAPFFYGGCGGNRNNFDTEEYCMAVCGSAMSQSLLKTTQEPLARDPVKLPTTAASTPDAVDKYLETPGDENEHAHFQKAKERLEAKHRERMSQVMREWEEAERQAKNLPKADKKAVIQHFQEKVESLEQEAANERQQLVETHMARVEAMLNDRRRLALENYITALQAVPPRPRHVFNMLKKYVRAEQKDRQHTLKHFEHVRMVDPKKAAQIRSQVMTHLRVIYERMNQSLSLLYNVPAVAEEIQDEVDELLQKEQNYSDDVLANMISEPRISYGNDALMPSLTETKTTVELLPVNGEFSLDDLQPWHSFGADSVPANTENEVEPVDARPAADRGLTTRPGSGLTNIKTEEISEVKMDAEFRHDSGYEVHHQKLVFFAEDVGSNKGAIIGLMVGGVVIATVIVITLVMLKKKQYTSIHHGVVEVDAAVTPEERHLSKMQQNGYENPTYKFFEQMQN
Structure (SMILES),IC50 [1] [µM],IC50 [2] [µM],Ratio IC50 (Homo sapiens),also measured
C#CCN(CCCCOc1ccc2ccc(=O)oc2c1)Cc1ccc(OC)cc1,54.5,1.13,48.2,inhibition [3]: 49.1%
C#CCN(CCOc1ccc2ccc(=O)oc2c1)Cc1ccc(C(C)C)cc1,70,6.96,10.1,–
C#CCN(CCCOc1ccc2ccc(=O)oc2c1)Cc1cccc(F)c1,29.3,4.44,6.59,–
C#CCN(C)CCCOc1ccc2ccc(=O)oc2c1,36.9,1.08,34,inhibition [3]: 59.3%
C#CCN(C)Cc1ccccc1 [PARGYLINE],–,–,–,Activity (Mus musculus [4]): Non-Toxic; Activity (Mus musculus [5]): Non-Toxic; Activity (Mus musculus [6]): Non-Toxic; Activity (Mus musculus [7]): Non-Toxic; Activity (Mus musculus [8]): Non-Toxic; Activity (Mus musculus [9]): Non-Toxic; Activity (Mus musculus [10]): Non-Toxic; Activity (Mus musculus [11]): Non-Toxic; Activity (Mus musculus [12]): Non-Toxic
C#CCN(CCCCOc1ccc2ccc(=O)oc2c1)Cc1ccccc1,89.3,0.978,91.4,–
C#CCN(CCCOc1ccc2ccc(=O)oc2c1)Cc1ccc(C(C)C)cc1,77.4,7.58,10.2,–
C#CCN(CCOc1ccc2ccc(=O)oc2c1)Cc1ccc(C)cc1,56.4,5.64,10,–
C#CCN(CCOc1ccc2ccc(=O)oc2c1)Cc1ccccc1,89.5,8.3,10.8,–
C#CCN(CCOc1ccc2ccc(=O)oc2c1)Cc1cccc(F)c1,53.3,5.53,9.64,–
C#CCN(CCOc1ccc2ccc(=O)oc2c1)Cc1ccc(F)c(F)c1,40.8,9.62,4.24,–
C#CCN(CCCCOc1ccc2ccc(=O)oc2c1)Cc1ccc(F)c(F)c1,93.2,2.37,39.4,inhibition [3]: 30.6%
C#CCN(C)CCOc1ccc2ccc(=O)oc2c1,69.9,1.1,63.4,inhibition [3]: 36.4%
C#CCN(CCOc1ccc2ccc(=O)oc2c1)Cc1ccc(OC)cc1,55,3.51,15.7,–
C#CCN(CCOc1ccc2ccc(=O)oc2c1)Cc1cccc(OC)c1,72.1,7.01,10.3,–
C#CCN(CCCOc1ccc2ccc(=O)oc2c1)Cc1ccc(F)c(F)c1,49.2,4.86,10.1,–
C#CCN(CCCOc1ccc2ccc(=O)oc2c1)Cc1ccccc1,38.6,3.74,10.3,–
C#CCN(CCCCOc1ccc2ccc(=O)oc2c1)Cc1cccc(F)c1,69.1,1.55,44.6,–
C#CCN(CCCCOc1ccc2ccc(=O)oc2c1)Cc1cccc(OC)c1,78.6,2.34,33.6,inhibition [3]: 38.2%
C#CCN(CCCOc1ccc2ccc(=O)oc2c1)Cc1ccc(C)cc1,116,7.38,15.8,–
C#CCN(CCCCOc1ccc2ccc(=O)oc2c1)Cc1ccc(C(C)C)cc1,35.4,3.5,10.1,–
C#CCN(CCCOc1ccc2ccc(=O)oc2c1)Cc1cccc(OC)c1,22.7,4.59,4.94,–
C#CCN(CCCCOc1ccc2ccc(=O)oc2c1)Cc1ccc(C)cc1,94.5,1.68,56.4,inhibition [3]: 50%
C[C@]12CC[C@@H]3c4ccc(O)cc4CC[C@H]3[C@@H]1CC[C@@H]2O [ESTRADIOL],–,–,–,Papp at 16 h [13]: 8 ×10⁻⁶ cm/s
C#CCN(CCCOc1ccc2ccc(=O)oc2c1)Cc1ccc(OC)cc1,60,6.08,9.87,–
CCn1cc(C(=O)O)c(=O)c2cc(F)c(N3CCNC(C)C3)c(F)c21 (stereo unspecified) [LOMEFLOXACIN],–,–,–,Papp at 16 h [13]: 1.05 ×10⁻⁶ cm/s
